Experimental findings from ChEMBL document CHEMBL5346889, “Discovery of 4-oxo-N-phenyl-1,4-dihydroquinoline-3-carboxamide derivatives as novel anti-inflammatory agents for the treatment of acute lung injury and sepsis” (Eur J Med Chem, 2023) are described below.

Usually Cmax stands for the peak of the concentration-time curve. By half-life is commonly meant the time in which the quantity being followed falls by half. Read a high half-life as slow loss. One may read the inhibition as how much of the control response was suppressed. Usually IC50 stands for the concentration that inhibits the measured activity by half. Usually AUC(0-t) stands for exposure summed from dosing to a finite time, without extrapolation to infinity. Lower therefore signals low exposure. As usually defined, the bioavailability is dose-corrected exposure relative to a reference, in per cent.

Data set [1] relates to Mus musculus. Briefly: Protection against LPS-induced C57/BL6 mouse acute lung injury model assessed as reduction in number of neutrophils in BALF at 20 mg/kg via oral gavage preincubated for 30 mins followed by LPS stimulation for 6 hrs. In kind it is functional, organism-based. Conditions: time 6.5 hrs. In short, it runs like this: (§1)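 Mice dosed 20 mg/kg by gavage (dexamethasone 20 mg/kg comparator), intratracheal LPS 5 mg/kg 30 min later, killed at 6 h. Right upper lobe fixed in paraformaldehyde, H&E; lung wet/dry ratio; BALF protein, total cells and neutrophils counted; n = 5 mice per group, mean ± SEM.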

A short description of data set [2]: Cmax in rat at 10 mg/kg, po. On the set-up: dose 10 mg/kg, route po. As to conditions: in vivo. In kind it is ADME, organism-based. In short, it runs like this: (§2)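 Rats dosed intravenously at 1 mg/kg or orally at 10 mg/kg; plasma pharmacokinetic parameters AUC(0-t), Tmax, T1/2, Cmax and oral bioavailability F derived from the two routes.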
In data set [3] the test system is Mus musculus. Briefly: Antiinflammatory activity in LPS-induced C57/BL6 mouse acute lung injury model assessed as decrease in IL-6 level in BALF at 20 mg/kg via oral gavage preincubated for 30 mins followed by LPS stimulation for 6 hrs by ELISA. As to conditions: time 6.5 hrs. On the technique in general: ELISA stands for enzyme-linked immunosorbent assay.
The nature of data set [4]: Half life in rat at 10 mg/kg, po. In kind it is ADME, organism-based. As to conditions: in vivo. In short, it runs like this:
as §2

In data set [5] the test system is J774.A1. Briefly: Antiinflammatory activity in LPS-induced mouse J774.A1 cells assessed as inhibition of LPS-induced IL-6 release at 10 uM preincubated for 30 mins followed by LPS stimulation for 24 hrs by ELISA method. In kind it is functional. As to conditions: time 24.5 hrs. An outline of the steps: (§3)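 J774A.1 macrophages pretreated 30 min at 10 μM, then challenged with LPS 0.5 μg/mL for 24 h at 37 °C, 5% CO2. Medium IL-6 and TNF-α measured by ELISA, normalized to total lysate protein.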

The subject of the next data set is LX-2. Description: Antiinflammatory activity in LPS-induced human LX2 cells assessed as inhibition of LPS-induced IL-6 release preincubated for 30 mins followed by LPS stimulation for 24 hrs by ELISA method. In kind it is functional, cell-based. In short, it runs like this:
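THP-1 or LX-2 cells in DMEM with 10% FBS, 37 °C, 5% CO2. Pretreated 30 min at 10, 5, 2.5 or 1.25 μM, then LPS 0.5 μg/mL for 24 h. IL-6 and TNF-α in medium measured by ELISA, normalized to lysate total protein; mean ± SEM of 3 independent experiments.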

For data set [6], the system named is Mus musculus. Briefly: Protection against LPS-induced sepsis in C57/BL6 mouse model assessed as improvement in survival rate at 20 mg/kg, po preincubated with compound followed by LPS stimulation for 1 hr and measured every 12 hrs by 6 days. As to conditions: time 6.0 day. In kind it is functional, organism-based. An outline of the steps: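 Sepsis model in C57BL/6 mice, n = 12 per group: oral 20 mg/kg, then intraperitoneal LPS 20 mg/kg 1 h later; saline control. Survival checked every 12 h and body weight every 24 h for 6 days.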

Data set [7] can be described thus: Half life in rat at 1 mg/kg, iv. In kind it is ADME, organism-based. As to conditions: in vivo. An outline of the steps:
as §2

For data set [8], the system named is J774.A1. Briefly: Antiinflammatory activity in LPS-induced mouse J774.A1 cells assessed as inhibition of LPS-induced TNF-alpha release at 10 uM preincubated for 30 mins followed by LPS stimulation for 24 hrs by ELISA method. In kind it is functional. As to conditions: time 24.5 hrs. In short, it runs like this: as §3
The test system of data set [9] is Mus musculus. Briefly: Antiinflammatory activity in LPS-induced C57/BL6 mouse acute lung injury model assessed as decrease in TNF-alpha expression level at 20 mg/kg via oral gavage preincubated for 30 mins followed by LPS stimulation for 6 hrs by RT-qPCR method. In kind it is functional, organism-based. Conditions: time 6.5 hrs. In short, it runs like this: (§4)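 Male C57BL/6 mice, six weeks old, n = 8 per group. Dosed 20 mg/kg orally 30 min before intratracheal LPS 5 mg/kg; dexamethasone 20 mg/kg as comparator. Lung tissue collected 6 h after LPS. RNA extracted with TRIzol; IL-6 and TNF-α transcripts by RT-qPCR, normalized to β-actin; n = 5 mice per group, mean ± SEM.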
(In qPCR the cycle at which signal appears reflects the starting amount.)

Data set [10] deals with J774.A1. Briefly: Antiinflammatory activity in LPS-induced mouse J774.A1 cells assessed as inhibition of LPS-induced IL-6 release preincubated for 30 mins followed by LPS stimulation for 24 hrs by ELISA method. In kind it is functional, cell-based. In short, it runs like this:
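Dose-response in J774A.1 cells: 30 min pretreatment at 10, 5, 2.5 or 1.25 μM, then LPS 0.5 μg/mL for 24 h. IL-6 and TNF-α by ELISA, normalized to lysate protein; IC50 from the dose-response; 3 independent experiments, mean ± SEM.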

The subject of data set [11] is Mus musculus. Briefly: Antiinflammatory activity in LPS-induced C57/BL6 mouse acute lung injury model assessed as decrease in TNF-alpha level in serum at 20 mg/kg via oral gavage preincubated for 30 mins followed by LPS stimulation for 6 hrs by ELISA. Conditions: time 6.5 hrs.
Data set [12] deals with Mus musculus. Description: Antiinflammatory activity in LPS-induced C57/BL6 mouse acute lung injury model assessed as decrease in IL-6 expression level at 20 mg/kg via oral gavage preincubated for 30 mins followed by LPS stimulation for 6 hrs by RT-qPCR method. In kind it is functional, organism-based. As to conditions: time 6.5 hrs. In short, it runs like this: as §4

The subject of data set [13] is J774.A1. Briefly: Cytotoxicity against mouse J774.A1 cells assessed as reduction in cell viability at 10 uM incubated for 24 hrs by MTT assay. In kind it is functional, cell-based. An outline of the steps:
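J774A.1 macrophages exposed to 10 μM for 24 h; MTT at 5 mg/mL added for 4 h; absorbance read at 490 nm; viability expressed as percent of DMSO control.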
(In general: Tetrazolium assays rely on reduction of a dye to a coloured formazan, in cell work by metabolically active cells.)

The test system of data set [14] is Mus musculus. Description: Protection against LPS-induced C57/BL6 mouse acute lung injury model assessed as improvement in alveolar wall thickening at 20 mg/kg via oral gavage preincubated for 30 mins followed by LPS stimulation for 6 hrs. In kind it is functional, organism-based. As to conditions: time 6.5 hrs. An outline of the steps: as §1
Data set [15] can be described thus: AUC (0 to t) in rat at 10 mg/kg, po. In kind it is ADME, organism-based. Also on record: dose 10 mg/kg, route po. Conditions: in vivo. An outline of the steps:
as §2

Data set [16] can be described thus: Oral bioavailability in rat at 10 mg/kg. In kind it is ADME, organism-based. Conditions: in vivo. In short, it runs like this:
as §2

Data set [17] relates to J774.A1. Description: Antiinflammatory activity in LPS-induced mouse J774.A1 cells assessed as inhibition of LPS-induced IL-6 transcription preincubated for 0.5 hrs followed by LPS stimulation for 6 hrs by RT-qPCR method. In kind it is functional, cell-based. Conditions: dose 5-10 µM, time 6.5 hrs. In short, it runs like this:
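J774A.1 or THP-1 cells pretreated 0.5 h at 10 or 5 μM, then LPS 0.5 μg/mL for 6 h. TRIzol RNA; IL-6, TNF-α and IL-1β transcripts by RT-qPCR, normalized to β-actin and control; 3 independent experiments, mean ± SEM.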

Data set [18] has as its system J774.A1. Description: Inhibition of NF-kappaB pathway in LPS-induced mouse J774.A1 cells assessed as reduction in p65 nuclear translocation preincubated with compound for 2 hrs followed by LPS-stimulation and measured after 30 mins by Western blot analysis. In kind it is cell-based. Conditions: time 2.5 hrs.
In data set [19] the test system is J774.A1. Briefly: Inhibition of NF-kappaB pathway in LPS-induced mouse J774.A1 cells assessed as inhibition of p65 phosphorylation preincubated with compound for 2 hrs followed by LPS-stimulation and measured after 30 mins by Western blot analysis. In kind it is cell-based. Conditions: dose 5-10 µM, time 2.5 hrs. An outline of the steps: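 J774A.1 cells preincubated with 10 or 5 μM or DMSO for 2 h, then LPS 0.5 μg/mL for 30 min. RIPA lysates run on 12.5% SDS-PAGE, transferred to PVDF, blocked with 5% milk; probed for IκB-α and p-p65, with GAPDH and p65 as loading controls; ECL detection; densitometry.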

Active and inactive are the calls of the source. No cut-off for these calls is given here.

In the case of `COc1cc2nccc(Oc3ccc(NC(=O)c4cn(-c5ccccc5)c5ccccc5c4=O)cc3)c2cc1OC`, the result in the data set on Mus musculus [1], in the data set with Mus musculus [3], in the data set on Mus musculus [6], with Mus musculus [9], in the data set with Mus musculus [11] and in the data set with Mus musculus [12] was Active. For the same compound, the outcome in the data set on Mus musculus [14] was Active. In addition, in data set [2], the concentration peaked (Cmax) at 1680 ng/mL. The figures for the half-life in data set [4] and in data set [7] were 11.8 h and 8.9 h, respectively. Besides, the inhibition at 10 µM with J774.A1 [5] came to 75%; in the data set on J774.A1 [8] it was 82.6%. Moreover, the IC50 came out at 2620 nM in the data set with LX-2 and 1330 nM in the data set on J774.A1 [10]. In addition, the inhibition result in the data set with J774.A1 [10] (dose 1.25-10 µM, time 24.5 hrs) was “Dose-Dependent Effect”; with J774.A1 [17], “Dose-Dependent Effect”; in the data set on J774.A1 [19] it was “Dose-Dependent Effect”. Further, in the data set with J774.A1 [13], the outcome was inactive. Moreover, the AUC(0-t) in [15] is 22900 ng·h/mL. The bioavailability in data set [16] is 36.3%. Moreover, the inhibition result in the data set on J774.A1 [18] is “Active”.
